{"source": "ChEMBL document CHEMBL1124765", "about": "“Synthesis and biological properties of novel phosphotriesters: a new approach to the introduction of biologically active nucleotides into cells” (J Med Chem, 1990)", "format_in_all_cases": "functional", "key": {"[1]": {"system": "Human alphaherpesvirus 2", "test": "Evaluated for the minimum inhibitory concentration (MIC) in primary rabbit kidney (PRK) by 50% upon preincubation in medium containing 10% fetal calf serum at 37 degree Celsius for 24 hr against herpes simplex virus type-2 (HSV-2) with strains G", "method_in_brief": "(§1)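 Compounds were preincubated in medium with 10% fetal calf serum for 24 h at 37 °C before addition to the cells. Confluent primary rabbit kidney monolayers were infected with 100 CCID50 of virus and adsorbed for 1 h. Residual virus was removed and cells were incubated with varying compound concentrations. The endpoint was 50% reduction of cytopathogenicity, read when infected controls reached full CPE.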"}, "[2]": {"system": "Human alphaherpesvirus 1", "test": "Evaluated for the minimum inhibitory concentration (MIC) in primary rabbit kidney (PRK) by 50% upon preincubation in medium containing 10% fetal calf serum at 37 degree Centigrade for 24 hr against herpes simplex virus type-1 (HSV-1) with strain McI", "method_in_brief": "as §1"}, "[3]": {"system": "Vaccinia virus", "test": "Evaluated for the minimum inhibitory concentration (MIC) in primary rabbit kidney (PRK) by 50% against Vaccinia virus", "conditions": "Orthopoxvirus vaccinia", "method_in_brief": "(§2)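 Confluent primary rabbit kidney cell monolayers were infected with 100 CCID50 of virus. After 1 h adsorption, residual virus was removed and cells were incubated with serial compound concentrations. Cytopathogenicity was scored once it reached completion in untreated infected controls. The endpoint was the concentration reducing virus-induced cytopathogenicity by 50%.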"}, "[4]": {"system": "Mus musculus", "test": "Topical treatment of intracutaneous TK- herpes simplex virus type 1 of strain VMW 1837 infection of Nu/nu mice for mean day of appearance of skin lesions and/or paralysis of the hind legs at 3% concentration (v/v in DMSO)", "method_in_brief": "(§3)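 Inocula were TK⁻ HSV-1 at 10⁶ CCID50/0.05 mL or HSV-1 KOS at 10^4.7 PFU/0.05 mL. Test formulations in DMSO were applied topically four times daily for 5 days, starting at infection. Skin lesions, hind-leg paralysis and death were recorded daily for 28 (KOS) or 49 (TK⁻) days, with five mice per group.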"}, "[5]": {"system": "Human alphaherpesvirus 1", "test": "Evaluated for the minimum inhibitory concentration (MIC) in primary rabbit kidney (PRK) by 50% against herpes simplex virus type-1 (HSV-1) with strains KOS", "method_in_brief": "(§4)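 Confluent primary rabbit kidney cell cultures infected with 100 CCID50 virus; after 1 h adsorption residual virus removed and cells incubated with varying compound concentrations. Cytopathogenicity scored when complete in infected untreated controls; MIC = concentration reducing virus-induced cytopathogenicity by 50%. Compounds tested as such or after preincubation in medium with 10% fetal calf serum, 24 h, 37 °C.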"}, "[6]": {"system": "Vaccinia virus", "test": "Evaluated for the minimum inhibitory concentration (MIC) in primary rabbit kidney (PRK) by 50% upon pre-incubation in medium containing 10% fetal calf serum at 37 degree Centigrade for 24 hr against Vaccinia virus", "conditions": "Orthopoxvirus vaccinia", "method_in_brief": "as §1"}, "[7]": {"system": "Human alphaherpesvirus 1", "test": "Evaluated for the minimum inhibitory concentration (MIC) in primary rabbit kidney (PRK) by 50% upon pre-incubation in medium containing 10% fetal calf serum at 37 degree Centigrade for 24 hr against TK- herpes simplex virus type 1 (TK- HSV-1) with st", "method_in_brief": "as §1"}, "[8]": {"system": "Mus musculus", "test": "Topical treatment of intracutaneous TK- herpes simplex virus type 1 of strain VMW 1837 infection of Nu/nu mice for mean day of appearance of skin lesions and/or paralysis of the hind legs at 0.3% concentration (v/v in DMSO)", "method_in_brief": "as §3"}, "[9]": {"system": "Human alphaherpesvirus 2", "test": "Evaluated for the minimum inhibitory concentration (MIC) in primary rabbit kidney (PRK) by 50% upon preincubation in medium containing 10% fetal calf serum at 37 degree Centigrade for 24 hr against herpes simplex virus type-2 (HSV-2) with strains 19", "method_in_brief": "as §1"}, "[10]": {"system": "Human alphaherpesvirus 1", "test": "Evaluated for the minimum inhibitory concentration (MIC) in primary rabbit kidney (PRK) by 50% upon pre-incubation in medium containing 10% fetal calf serum at 37 degree Centigrade for 24 hr against herpes simplex virus type-1 (HSV-1) with strainKOS", "method_in_brief": "as §1"}, "[11]": {"system": "Human alphaherpesvirus 2", "test": "Evaluated for the minimum inhibitory concentration (MIC) in primary rabbit kidney (PRK) by 50% upon preincubation in medium containing 10% fetal calf serum at 37 degree Celsius for 24 hr against herpes simplex virus type-2 (HSV-2) with strains Ly", "method_in_brief": "as §1"}, "[12]": {"system": "Human alphaherpesvirus 1", "test": "Evaluated for the minimum inhibitory concentration (MIC) in primary rabbit kidney (PRK) by 50% against herpes simplex virus type-1 (HSV-1) with strains F", "method_in_brief": "as §4"}, "[13]": {"system": "Human alphaherpesvirus 1", "test": "Evaluated for the minimum inhibitory concentration (MIC) in primary rabbit kidney (PRK) by 50% against herpes simplex virus type-1 (HSV-1) with strains McIntyre", "method_in_brief": "as §4"}, "[14]": {"system": "Human alphaherpesvirus 2", "test": "Evaluated for the minimum inhibitory concentration (MIC) in primary rabbit kidney (PRK) by 50% against herpes simplex virus type-2 (HSV-2) with strains G", "method_in_brief": "as §2"}, "[15]": {"species": "Mus musculus", "test": "Mean time survival (MTS) of the mice at the end of 28 or 49 days.", "method_in_brief": "as §3"}, "[16]": {"system": "Vesicular stomatitis virus", "test": "Evaluated for the minimum inhibitory concentration (MIC) in primary rabbit kidney (PRK) by 50% against Vesicular stomatitis virus", "method_in_brief": "as §2"}, "[17]": {"species": "Oryctolagus cuniculus", "test": "Evaluated for the minimum cytotoxic concentration (MCC) upon preincubation of rabbit kidney cells", "method_in_brief": "(§5)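 Primary rabbit kidney cell cultures were exposed to compounds, some preincubated 24 h at 37 °C in medium with 10% fetal calf serum. The minimum cytotoxic concentration was the level causing a microscopically detectable change in normal cell morphology.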"}, "[18]": {"system": "Human alphaherpesvirus 1", "test": "Evaluated for the minimum inhibitory concentration (MIC) in primary rabbit kidney (PRK) by 50% against TK- herpes simplex virus type 1 (TK- HSV-1) with strain VMW 1837.", "method_in_brief": "as §2"}, "[19]": {"system": "Vesicular stomatitis virus", "test": "Evaluated for the minimum inhibitory concentration (MIC) in primary rabbit kidney (PRK) by 50% upon pre-incubation in medium containing 10% fetal calf serum at 37 degree Centigrade for 24 hr against Vesicular stomatitis virus", "method_in_brief": "as §1"}, "[20]": {"species": "Oryctolagus cuniculus", "test": "Evaluated for the minimum cytotoxic concentration (MCC) upon preincubation of rabbit kidney cells in medium containing 10% fetal calf serum at 37 degree Celsius for 24 hr", "conditions": "Oryctolagus cuniculus, kidney; read-out: MCC", "method_in_brief": "as §5"}, "[21]": {"system": "Human alphaherpesvirus 1", "test": "Evaluated for the minimum inhibitory concentration (MIC) in primary rabbit kidney (PRK) by 50% upon preincubation in medium containing 10% fetal calf serum at 37 degree Celsius for 24 hr against herpes simplex virus type-1 (HSV-1) with strainF", "method_in_brief": "as §1"}, "[22]": {"system": "Mus musculus", "test": "Topical treatment of intracutaneous TK- herpes simplex virus type 1 of strain VMW 1837 infection of Nu/nu mice for mean day of appearance of skin lesions and/or paralysis of the hind legs at 1% concentration (v/v in DMSO)", "method_in_brief": "as §3"}, "[23]": {"system": "Human alphaherpesvirus 2", "test": "Evaluated for the minimum inhibitory concentration (MIC) in primary rabbit kidney (PRK) by 50% against herpes simplex virus type-2 (HSV-2) with strains 196", "method_in_brief": "as §4"}, "[24]": {"system": "Human alphaherpesvirus 2", "test": "Evaluated for the minimum inhibitory concentration (MIC) in primary rabbit kidney (PRK) by 50% against herpes simplex virus type-2 (HSV-2) with strains Lyons", "method_in_brief": "as §4"}, "[25]": {"system": "Human alphaherpesvirus 1", "test": "Evaluated for the minimum inhibitory concentration (MIC) in primary rabbit kidney (PRK) by 50% against TK- herpes simplex virus type 1 (TK- HSV-1) with strain B2006", "method_in_brief": "as §2"}, "[26]": {"system": "Human alphaherpesvirus 1", "test": "Evaluated for the minimum inhibitory concentration (MIC) in primary rabbit kidney (PRK) by 50% upon preincubation in medium containing 10% fetal calf serum at 37 degree Centigrade for 24 hr against TK- herpes simplex virus type 1 (TK- HSV-1) with st", "method_in_brief": "as §1"}}, "note": "Values joined by “and” are separate entries in the source; they are usually repeats but may differ in a detail not shown here. Identical values can stand only once.", "data": [{"smiles": "CS(=O)(=O)c1ccc(OP(=O)(OC[C@H]2O[C@@H](n3cc(/C=C/Br)c(=O)[nH]c3=O)C[C@@H]2O)OC[C@H]2O[C@@H](n3cc(/C=C/Br)c(=O)[nH]c3=O)C[C@@H]2O)cc1", "values": [{"measurement": "MIC", "setting": "[1]", "value": 150, "unit": "µg/mL"}, {"measurement": "MIC", "setting": "[2]", "value": 0.7, "unit": "µg/mL"}, {"measurement": "MIC", "setting": "[3]", "value": "> 400", "unit": "µg/mL"}, {"measurement": "Mean day appearance of lesions", "setting": "[4]", "value": 9.7}, {"measurement": "MIC", "setting": "[5]", "value": 2, "unit": "µg/mL"}, {"measurement": "MIC", "setting": "[6]", "value": 70, "unit": "µg/mL"}, {"measurement": "MIC", "setting": "[7]", "value": 300, "unit": "µg/mL"}, {"measurement": "Mean day appearance of lesions", "setting": "[8]", "value": 16.7}, {"measurement": "MIC", "setting": "[9]", "value": "> 400", "unit": "µg/mL"}, {"measurement": "MIC", "setting": "[10]", "value": 0.2, "unit": "µg/mL"}, {"measurement": "MIC", "setting": "[11]", "value": 200, "unit": "µg/mL"}, {"measurement": "MIC", "setting": "[12]", "value": 2, "unit": "µg/mL"}, {"measurement": "MIC", "setting": "[13]", "value": 2, "unit": "µg/mL"}, {"measurement": "MIC", "setting": "[14]", "value": "> 200", "unit": "µg/mL"}, {"measurement": "MTS", "setting": "[15]", "value": "15 days and 24.2 days and 37.8 days"}, {"measurement": "MIC", "setting": "[16]", "value": "> 400", "unit": "µg/mL"}, {"measurement": "MCC", "setting": "[17]", "value": "> 400", "unit": "µg/mL"}, {"measurement": "MIC", "setting": "[18]", "value": "> 400", "unit": "µg/mL"}, {"measurement": "MIC", "setting": "[19]", "value": "> 400", "unit": "µg/mL"}, {"measurement": "MCC", "setting": "[20]", "value": "> 400", "unit": "µg/mL"}, {"measurement": "MIC", "setting": "[21]", "value": 0.2, "unit": "µg/mL"}, {"measurement": "Mean day appearance of lesions", "setting": "[22]", "value": 10.4}, {"measurement": "MIC", "setting": "[23]", "value": "> 400", "unit": "µg/mL"}, {"measurement": "MIC", "setting": "[24]", "value": "> 400", "unit": "µg/mL"}, {"measurement": "MIC", "setting": "[25]", "value": "> 400", "unit": "µg/mL"}, {"measurement": "MIC", "setting": "[26]", "value": "> 400", "unit": "µg/mL"}]}]}
